Bioassay records as filed in PubChem.
FLuc stim CS: FLuc activators, initial screening, artefact control for FLuc-dependent activation tests, biochemical, ATPlite luminescence | 200,000 tested, under 10 active | AID 1027, 2008 | ATPlite luciferase biochemical, 10 min; 0 = ATP-free wells, 1 = DMSO control | activation factor at 10 µM;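 active = luciferase activation factor, scaled between plate controls, of at least 2 with compound at 10 µM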
Target sequence (P08659 whole entry, looked up): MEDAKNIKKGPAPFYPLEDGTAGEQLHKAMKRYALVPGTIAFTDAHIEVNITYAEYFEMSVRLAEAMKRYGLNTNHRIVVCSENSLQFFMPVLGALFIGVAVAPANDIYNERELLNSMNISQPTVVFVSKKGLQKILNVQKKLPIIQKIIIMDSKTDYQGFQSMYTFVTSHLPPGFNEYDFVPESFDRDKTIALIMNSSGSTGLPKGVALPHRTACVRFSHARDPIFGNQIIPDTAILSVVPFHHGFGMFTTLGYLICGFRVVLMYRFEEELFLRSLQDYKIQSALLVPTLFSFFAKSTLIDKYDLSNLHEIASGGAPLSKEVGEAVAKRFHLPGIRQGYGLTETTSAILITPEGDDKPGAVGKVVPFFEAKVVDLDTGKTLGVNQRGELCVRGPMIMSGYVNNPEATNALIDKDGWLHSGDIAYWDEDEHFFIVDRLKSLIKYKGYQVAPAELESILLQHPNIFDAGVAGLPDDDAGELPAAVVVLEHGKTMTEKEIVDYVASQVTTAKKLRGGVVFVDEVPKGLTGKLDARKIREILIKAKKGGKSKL
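Material: luciferase plus luciferin reagent, cell-free. Medium: PBS buffer for ATP. Also added: ATP substrate, dispensed from a 10.24 µM working solution in PBS. Doses: test compounds dosed from 2 mM stocks in 100% DMSO. Incubation: 10 min post-reagent at room temperature. Technique: light output (luminescence). Read-out basis: luminescence gain marking luciferase activators.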
HSP90 inh: HSP90 inhibitors, primary screen, cell lysate, luminescence; Heat shock protein HSP 90 (rabbit reticulocyte lysate; luciferase refolding); Rabbit reticulocyte lysate, luciferase refolding luminescence, 3 h; inhibition, % at 5.6 µM; 290,000 tested, 0.91% active; AID 1789, 2009;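 active = inhibition above the screen-wide mean plus 3 SD, computed separately per campaign, cut at about 16% in these data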;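 note: 0% = DMSO wells and 100% = 60 µM geldanamycin wells; inhibitors lower the luminescence because luciferase stays unfolded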
PPC-1+TRAIL kill: compounds killing PPC-1 cancer cells with TRAIL present, primary screen, TRAIL potentiator project, ATPLite luminescence, uHTS; 220,000 tested, 0.41% active; AID 1443, 2008; cell killing (% activity), % at 4 µM or 5 µM; PPC-1 cells + TRAIL, ATPLite viability luminescence;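 active = cell killing above 50% in the first pass at 4 µM, then a duplicate retest at 5 µM averaging 50% or more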;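 note: plate controls were cells with TRAIL plus DMSO for no effect and medium-only wells lacking cells for full effect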
FLuc inh counter: firefly luciferase enzyme inhibitors, primary screen, artefact control for luciferase-based inhibitor screens, biochemical, luminescence, ATPLite; inhibition, % at 10 µM; 10 min; Luciferin 4-monooxygenase (Photinus pyralis), P08659; 200,000 tested, 1.5% active;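 active = inhibition above about 50% when tested at 10 µM, limit read from the data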
C8 TRAIL sens: viability loss with TRAIL in NB7+C8 cells, primary screen, TRAIL sensitizer project, cell-based, ATPlite luminescence; 360,000 tested, 1% active; AID 624354, 2012; inhibition (viability loss, TRAIL sensitization), % at 10 µM;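 active = compounds causing at least 50% loss of cell viability in the single-dose screen, relative to plate controls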
HSP90 confirm: HSP90 inhibitors, confirmation, cell lysate, luminescence; shares compounds with HSP90 inh; rabbit reticulocyte lysate, luciferase refolding luminescence, 3 h; inhibition, % at 5.9 µM; 2,300 tested, 64% active; in the data active = inhibition above about 18%;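 note: 0% = vehicle wells and 100% = reference inhibitor wells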
FLuc counter: firefly luciferase inhibitors, HSP90 counter-screen, confirmation, artefact control for HSP90 inhibitor project, biochemical, luminescence, triplicate; purified native firefly luciferase; inhibition, % at 5.9 µM; shares compounds with HSP90 inh; 2,300 tested, 48% active;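 active = inhibition above the mean inhibition of all tested sample wells plus 3 SD, cut at about 10% in these data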;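 note: 0% = DMSO with luciferase and 100% = wells lacking luciferase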
* marks the source's active call; other numbers are inactive results; . = not tested or not shown. Only some compounds are listed: those with a hit (about 2% of all), similar ones and a draw of the others.

SMILES	FLuc stim CS	HSP90 inh	PPC-1+TRAIL kill	FLuc inh counter	C8 TRAIL sens	HSP90 confirm	FLuc counter
COc1cccc(NC(=O)c2ccc3c(c2)OCO3)c1	.	29.2*	.	.	53.2*	20.0*	4.4
Cc1nn(-c2ccccc2)c(Cl)c1/C=N/NC(=O)c1[nH]ncc1Br	.	33.0*	.	.	72.7*	45.8*	39.2*
CCc1ccc(C(C)NC(=O)c2ncn[nH]2)cc1 (stereo unspecified)	1.1	-1.4	9.9	-5.5	13.6	.	.
Cc1ccc(/C(N)=N/OC(=O)Oc2ccccc2)cc1	1	3.9	13.0	-2.7	-5.3	.	.
O=C(CCCc1ccccc1)Nc1ccc2c(c1)OCCO2	0.7	25.8*	-3.7	34.7	4.0	31.9*	28.7*
COc1ccc(-c2cc(C(=O)N3CCN(Cc4ccccc4)CC3)no2)cc1OC	1	52.3*	-6.3	-1.4	-19.7	-1.1	-12.8
O=c1cc(-c2ccccc2)[nH][nH]1	1	40.4*	-4.3	-2.4	-21.6	-9.0	-10.6
Cc1cc(C(=O)Nc2cccc(C(=O)O)c2)oc1C	0.7	86.1*	41.7	31.6	21.6	91.8*	79.2*
Cc1cc(C)cc(NC(=O)CSc2nnc(-c3ccccc3C)o2)c1	1.1	1.5	22.3	-6.4	12.8	.	.
O=C1CC(c2ccccc2)Sc2nc3ccccc3n21 (stereo unspecified)	0.6	1.3	20.8	43.0	27.3	.	.
O=[N+]([O-])c1cc(S(=O)(=O)N2CCCC2)ccc1O	1.1	2.0	8.9	-5.8	-3.3	.	.
COc1ccccc1CNC(=O)C1CCC(=O)N(CCCc2ccccc2)C1 (stereo unspecified)	.	-2.4	.	.	-1.6	.	.
CC1CCN(C(=O)c2ncn3c2c(=O)[nH]c2cccnc23)CC1	.	.	.	.	-0.6	.	.
CCCCCCCCN1C(=O)[C@H](CC(=O)NCCCN2CCCC2=O)C[C@@]2(C(=O)OC)CCCCC=C12	.	.	.	.	-14.1	.	.
CCN(CC)P(=O)(Nc1ccc([N+](=O)[O-])cc1)c1c(C)nn(CCC#N)c1NC(=O)c1ccc(Cl)cc1 (stereo unspecified)	.	57.4*	.	.	10.8	14.2	-7.9
CCc1ccc(OCc2ccc(C(=O)O)o2)cc1	.	95.6*	.	.	18.9	93.9*	67.9*
CC(C)c1ccc(-n2cccc2/C=C2/C(=N)N3C=CSC3=NC2=O)cc1	1	32.1*	0.1	-4.2	-2.5	22.1*	2.9
COc1ccc(-c2cn(-c3ccccc3)c3[n+]2CCS3)cc1	1	2.1	8.7	0.9	22.0	.	.
C=CCOc1ccc(C2NC(=S)NC3=C2CCc2ccccc23)cc1 (stereo unspecified)	.	20.2*	12.9	.	-19.7	42.1*	51.6*
O=C(O)CSc1nnc(Cn2nnc3ccccc32)n1CCc1ccccc1	1	25.3*	3.1	0.4	-7.8	-7.6	-4.9
O=C(CC1SC(N2CCOCC2)=NC1=O)Nc1ccc(Cl)c(C(F)(F)F)c1 (stereo unspecified)	.	.	.	.	-9.4	.	.
COc1ccc(-n2nc(C(=O)NCC(=O)N3CCN(Cc4ccccc4)CC3)c3ccccc3c2=O)cc1	.	24.4*	.	.	11.0	-2.2	-6.8
Cc1ccc(NC(=O)c2onc(C)c2Cl)cc1	0.9	-0.3	-11.7	8.9	13.2	.	.
COc1ccc(-n2ncc3c(NCCCN4CCOCC4)ncnc32)cc1	0.8	27.8*	11.2	15.1	6.5	31.8*	32.1*
Cc1ccc(C(=O)Nc2ncc(C)s2)s1	.	28.6*	.	.	78.1*	50.0*	39.9*
SMILES	FLuc stim CS	HSP90 inh	PPC-1+TRAIL kill	FLuc inh counter	C8 TRAIL sens	HSP90 confirm	FLuc counter
CC(=O)Nc1ccc(NC(=O)CSc2nnc3ccc(-c4cccnc4)nn23)cc1	.	.	.	.	2.6	.	.
CCc1ccc(NC(=O)CSc2nnc(CNC(=O)c3ccco3)o2)cc1	.	-9.1	.	.	17.1	.	.
S=C1Nc2ccccc2CS1	.	.	.	.	-11.2	.	.
Cc1ccc(-c2nc3ccc([N+](=O)[O-])cc3[nH]2)cc1	0.4	24.6*	32.2	60.8*	34.3	41.6*	43.4*
CC(=O)c1cccc(NC(=O)C2(C)Cc3c(-c4cccc(C(F)(F)F)c4)ccnc3O2)c1 (stereo unspecified)	.	.	.	.	-0.5	.	.
COc1cc(/C=N/NS(=O)(=O)c2ccc(C)cc2)ccc1OCc1cccc(C(=O)O)c1	1	46.2*	6.9	-2.6	16.3	1.1	-9.8
Nc1ccn([C@@H]2O[C@H](C(=O)N[C@H]3c4ccccc4C[C@H]3O)[C@@H](O)[C@H]2O)c(=O)n1	.	.	.	.	-8.2	.	.
CC(NC(=O)CNC(=O)C1CCCCC1)c1ccc(S(N)(=O)=O)cc1 (stereo unspecified)	.	31.8*	.	.	-1.5	-1.1	0.3
CC(C)c1ccc(/C=C/C2=NNC(=O)CC2)cc1	0.7	1.5	-2.6	26.3	15.0	.	.
O=C(O)c1cccc(N/N=C/C2=C(Cl)c3cc(Cl)ccc3SC2)c1	1	17.6*	-0.3	3.4	-7.0	26.5*	29.9*
O=C(Nc1ccccc1C(=O)N1CCCC1)c1ccccc1	1	27.2*	15.6	-1.9	-24.3	-3.2	-4.7
O=C(O)c1ccc(-c2nnc(-c3ccc([N+](=O)[O-])cc3)o2)cc1	.	4.1	.	.	-3.1	.	.
O=C(/C=C/c1ccccc1)Nc1ccc2c(c1)OCCO2	0.1	32.3*	.	94.0*	74.7*	51.4*	47.9*
CC(=O)c1c(C)[nH]c(C(=O)Nc2ccc(N3CCCCCC3)cc2)c1C	.	.	.	.	-2.9	.	.
CC(C)(C)S(=O)N1Cc2cc(C(=O)N3CCOCC3)nc(-c3cccc(Br)c3)c2[C@@H]1CCO (stereo partly specified)	.	.	.	.	2.7	.	.
Cc1ccc(C(=O)O/N=C(\N)c2ccccn2)c(Cl)c1	.	94.0*	.	.	90.6*	96.0*	90.9*
O=C(CCl)c1ccc2[nH]c(=O)oc2c1	.	-2.4	13.7	.	10.1	.	.
COC(=O)c1ccc(NC(=O)c2ccc(C)cc2)o1	0.9	29.6*	29.1	14.5	0.1	37.5*	-15.8
O=C(OCC(=O)c1ccc[nH]1)c1ccc2ccccc2n1	0.9	-1.6	4.2	13.1	-3.9	.	.
CCCn1c(N)c(NCCN2CCOCC2)c(=O)n(CC(=O)NCc2ccccc2)c1=O	1	0.5	-0.8	1.8	-2.4	.	.
Cc1ccc(C(=O)NCCSC(C)(C)C)cc1	0.9	19.2*	-6.0	13.0	-9.5	30.8*	24.5*
Cc1cc(C)c(C)c(S(=O)(=O)NCc2ccc(C(=O)N3CCOCC3)cc2)c1C	.	-2.5	.	.	-15.0	.	.
N#Cc1cc(Cl)c(N2CCOCC2)cc1C#N	1	9.0	22.6	-0.2	-6.4	.	.
O=C(NCCc1ccccc1)c1cccc(N2CCCC2=O)c1	.	35.0*	.	.	12.9	52.5*	33.2*
CCCOc1ccc(/C=N/Nc2ccc(C(=O)O)cc2)c(OCCC)c1	1	29.3*	27.9	2.9	-7.4	43.7*	47.8*
